Rtt109 HAT inh: C. albicans Rtt109 histone acetyltransferase inhibition. inhibition, % at 34.9 µM. purified Rtt109/Vps75, ThioGlo CoA-SH fluorescence, 4 h. AID 540336. Q5AAJ8. hit rate 0.16% among 330,000;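 active means inhibition of at least 50% in every replicate; inconclusive means best replicate reaches 50% inhibition but some replicates fall short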
UCH37 DUB inh: inhibitors of human deubiquitinating enzyme UCH37 | Q9Y5K5 | purified proteasome/UCH37, Ub-AMC cleavage fluorescence | inhibition, % (no concentration beside the values) | hit rate 0.33% among 330,000 | AID 588478;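 active means mean inhibition over replicate wells above about 20%, limit read from the data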;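 further: 0% = compound-free wells with enzyme and 100% = wells lacking proteasome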
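assay system = human UCH37 enzyme supplied as purified proteasome complex | amount = proteasome at 0.15 nM in the dispensed enzyme solution | schedule = 30 min compound-proteasome preincubation then 25 min substrate reaction, room temperature | measured by = fluorescence, ex 355 nm, em 460 nm | benchmarks = no-proteasome wells (full inhibition) and compound-free wells (no inhibition)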
HDAC3 inh: blocks human histone deacetylase 3. recombinant HDAC3, fluorogenic peptide/trypsin coupled, fluorescence. inhibition, % at 8.3 µM. hit rate 0.15% among 320,000; in the data active means inhibition above about 26%, passing the limit was not always enough; inconclusive means no clear call, values can overlap the other calls
M18AAP inhibitor: PfM18AAP enzyme inhibition; recombinant PfM18AAP, H-Glu-NHMec fluorogenic cleavage; inhibition, % at 7.35 µM; hit rate 1.2% among 290,000;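 active means inhibition above the campaign mean inhibition over all tested compounds plus 3 SD, cut at about 28% in these data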;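 further: 0% = plate median of test compound wells and 100% = 2 mM ZnCl2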
FAS-TE inh: blocks the thioesterase domain of human fatty acid synthase | inhibition, % at 15 µM | P49327 | recombinant FAS-TE, OMFH fluorogenic substrate, fluorescence endpoint | hit rate 0.67% among 360,000;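 active means compounds whose normalised, plate-corrected inhibition of enzyme fluorescence in the single-dose primary screen is 50% or more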;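 further: 0% = DMSO with enzyme and 100% = substrate without enzyme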
ALR H2O2 inh: human ALR oxidase inhibition via reduced H2O2; inhibition, % (test concentration not listed); AID 485317; P55789; hit rate 3.8% among 290,000; purified ALR, DTT oxidation, H2O2 HRP-luminol luminescence;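 active means mean replicate inhibition above about 79%, with every replicate also reaching it, limit read from the data; inconclusive means only one of the two criteria met; inactive means mean below limit and not every replicate reaching it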
Target sequence (P55789 whole entry, looked up): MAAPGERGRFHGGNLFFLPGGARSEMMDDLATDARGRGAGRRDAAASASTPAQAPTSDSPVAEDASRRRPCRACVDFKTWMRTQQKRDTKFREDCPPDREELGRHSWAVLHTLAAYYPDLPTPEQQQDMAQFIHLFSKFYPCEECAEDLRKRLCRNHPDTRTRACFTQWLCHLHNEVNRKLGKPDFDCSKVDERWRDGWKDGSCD
Numbers without * were called inactive. Only some compounds are listed: those with a hit (about 4.6% of all), similar ones and a draw of the others.

`CCCOc1ccc2[nH]c(C(=O)NN=Cc3cc(OC)c(OC)c(OC)c3)cc2c1` gave UCH37 DUB inh -64.
For COc1ccc(/C=N/NC(=S)Nc2ccccc2)cc1 the results were Rtt109 HAT inh -5, HDAC3 inh 5, M18AAP inhibitor 31*, FAS-TE inh -9 and ALR H2O2 inh 40.
Screening O=C(N/N=C/c1c(O)n(-c2ccc(Cl)cn2)c(=O)c2ccccc12)C1CC1 returned Rtt109 HAT inh 14, UCH37 DUB inh -3, HDAC3 inh 10, M18AAP inhibitor -1, FAS-TE inh -10 and ALR H2O2 inh 95*.
`COC(=O)c1ccc(NC(=O)CSC2=NCCN2)cc1` gave Rtt109 HAT inh -1, UCH37 DUB inh 12, HDAC3 inh -4, M18AAP inhibitor 6, FAS-TE inh -32 and ALR H2O2 inh 99*.
Screening COc1cccc(C=NNC(=O)CNC(=O)c2ccncc2)c1O returned UCH37 DUB inh 2.
Screening Cc1c(C(=O)OCC(=O)Nc2ccccc2OC(F)F)cccc1[N+](=O)[O-] returned Rtt109 HAT inh 0, UCH37 DUB inh 3, HDAC3 inh -4, M18AAP inhibitor -2, FAS-TE inh 15 and ALR H2O2 inh 1.
Screening O=C(CCN1CCOCC1)NNC(=S)NC(=O)c1ccccc1 returned Rtt109 HAT inh -7, UCH37 DUB inh 1, HDAC3 inh 0, M18AAP inhibitor 24, FAS-TE inh -10 and ALR H2O2 inh 99*.
NS(=O)(=O)c1ccc(NC(=O)CSC2CCCCC2)cc1 was read as Rtt109 HAT inh 1, UCH37 DUB inh 4, HDAC3 inh -8, M18AAP inhibitor 1, FAS-TE inh -4 and ALR H2O2 inh -10.
Screening Cc1ccc(C(=O)Nc2nc(-c3ccc([N+](=O)[O-])cc3)cs2)o1 returned Rtt109 HAT inh 0, UCH37 DUB inh 1, HDAC3 inh -3, M18AAP inhibitor -7, FAS-TE inh 0 and ALR H2O2 inh 98*.
`CCNC(=S)Nc1cc(-c2ccc(Cl)cc2)[nH]n1` gave Rtt109 HAT inh 7, UCH37 DUB inh 1, HDAC3 inh 10, M18AAP inhibitor -6, FAS-TE inh 10 and ALR H2O2 inh 97*.
CCOC(=O)CSc1nc2sc3c(c2c(=O)n1-c1ccc(C)cc1)CCN(C)C3 was read as Rtt109 HAT inh -1, UCH37 DUB inh -94, HDAC3 inh -2, M18AAP inhibitor -3, FAS-TE inh -5 and ALR H2O2 inh 99*.
For CCNC(=S)Nc1ccc(N2CCCCC2)cc1 the results were Rtt109 HAT inh 2, UCH37 DUB inh 2, HDAC3 inh -2, M18AAP inhibitor 2, FAS-TE inh -7 and ALR H2O2 inh 99*.
Screening COc1ccccc1CNC(=O)CS(=O)Cc1nc(-c2ccc(OC)c(OC)c2)oc1C (stereo unspecified) returned Rtt109 HAT inh 1, UCH37 DUB inh 1, HDAC3 inh -2, M18AAP inhibitor 3, FAS-TE inh -6 and ALR H2O2 inh 99*.
`Cc1ccccc1NC(=O)CC1SC(=O)N(c2ccccc2)C1=O` (stereo unspecified) gave Rtt109 HAT inh -11, UCH37 DUB inh 4, HDAC3 inh 8, M18AAP inhibitor -17, FAS-TE inh -8 and ALR H2O2 inh 97*.
For Cc1cc2[nH]c(=O)c(=O)[nH]c2cc1S(=O)(=O)N1CCN(c2ccccc2)CC1 the results were Rtt109 HAT inh -3, UCH37 DUB inh 1, HDAC3 inh -3, M18AAP inhibitor 5, FAS-TE inh 22 and ALR H2O2 inh 97*.
Screening CC(CCc1ccccc1)NC(=O)c1ccc(C(=O)NC(C)CCc2ccccc2)cc1 (stereo unspecified) returned Rtt109 HAT inh -2, UCH37 DUB inh -1, HDAC3 inh -2, M18AAP inhibitor -1, FAS-TE inh -10 and ALR H2O2 inh -11.
Screening CCOc1ccc(N2C(=O)CSC2=S)cc1 returned Rtt109 HAT inh 3, UCH37 DUB inh 3, HDAC3 inh -1, M18AAP inhibitor 0, FAS-TE inh -3 and ALR H2O2 inh -41.
Screening Cc1ccc(SCC(=O)NC2CCS(=O)(=O)C2)cc1C (stereo unspecified) returned Rtt109 HAT inh 3, UCH37 DUB inh 0, HDAC3 inh -10, FAS-TE inh -9 and ALR H2O2 inh 99*.
`Cc1ccccc1-n1c(-c2ccoc2C)n[nH]c1=S` gave Rtt109 HAT inh 6, UCH37 DUB inh 2, HDAC3 inh 4, M18AAP inhibitor 26 and FAS-TE inh -4.
Screening C/C(=N\O)c1ccc2c3c([nH]c2c1)CCCC3 returned Rtt109 HAT inh -15, HDAC3 inh -3, M18AAP inhibitor 1, FAS-TE inh -18 and ALR H2O2 inh 97*.
